According to ChEMBL document CHEMBL1156597, “Structure-activity relationship of kahalalide F synthetic analogues” (J Med Chem, 2008):

Key:
[1] = test system: PANC-1; assay: Cytotoxicity against human PANC1 cells after 48 hrs by SRB assay; assay type: functional; conditions: PANC-1, 48 h; for CC50: read-out: LC50 (the source's name)
Summary of the method: (§1)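 Cells grown in RPMI 1640 with 10% FBS and penicillin/streptomycin at 37 °C and 5% CO₂, trypsinized, then seeded at 5 × 10³/well. After 18 h drug-free attachment, samples in DMSO/EtOH/PBS (0.5:0.5:99) were added for 48 h continuous exposure. Cells were fixed with cold TCA (1 h, 4 °C) and stained with SRB (10 min). Tris-solubilized stain read at 490 nm. Triplicate wells, mean ± SD; GI₅₀ derived.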

[2] = test system: LNCaP; assay: Cytotoxicity against human LNcaP cells after 48 hrs by SRB assay; assay type: functional; conditions: for CC50: read-out: LC50 (the source's name); summary of the method: as §1
[3] = test system: HeLa; assay: Cytotoxicity against human HeLa cells after 48 hrs by SRB assay; assay type: functional; conditions: for CC50: read-out: LC50 (the source's name); summary of the method: as §1
[4] = test system: HT-29; assay: Cytotoxicity against human HT29 cells after 48 hrs by SRB assay; assay type: functional, cell-based; conditions: Homo sapiens, HT-29, 48 h; for CC50: read-out: LC50 (the source's name); summary of the method: as §1
[5] = test system: DU-145; assay: Cytotoxicity against human DU145 cells after 48 hrs by SRB assay; assay type: functional, cell-based; conditions: Homo sapiens, DU-145, 48 h; for CC50: read-out: LC50 (the source's name); summary of the method: as §1
[6] = Cytotoxicity against human HeLa-APL cells after 48 hrs by SRB assay; assay type: functional; summary of the method: as §1
[7] = test system: A549; assay: Cytotoxicity against human A549 cells after 48 hrs by SRB assay; assay type: functional, cell-based; conditions: Homo sapiens, A549, 48 h; summary of the method: as §1
[8] = test system: LoVo; assay: Cytotoxicity against human doxorubicin resistant LoVo cells after 48 hrs by SRB assay; assay type: functional; conditions: for CC50: read-out: LC50 (the source's name); summary of the method: as §1
[9] = Cytotoxicity against human IGROV-ET cells after 48 hrs by SRB assay; assay type: functional; conditions: for CC50: read-out: LC50 (the source's name); summary of the method: as §1
[10] = Cytotoxicity against human IGROV cells after 48 hrs by SRB assay; assay type: functional; conditions: for CC50: read-out: LC50 (the source's name); summary of the method: as §1
[11] = test system: K562; assay: Cytotoxicity against human K562 cells after 48 hrs by SRB assay; assay type: functional; conditions: K562, 48 h; for CC50: read-out: LC50 (the source's name); summary of the method: as §1
[12] = test system: LoVo; assay: Cytotoxicity against human LoVo cells after 48 hrs by SRB assay; assay type: functional; conditions: for CC50: read-out: LC50 (the source's name)
[13] = test system: SK-MEL-28; assay: Cytotoxicity against human SK-MEL-28 cells after 48 hrs by SRB assay; assay type: functional, cell-based; conditions: Homo sapiens, SK-MEL-28, 48 h; for CC50: read-out: LC50 (the source's name); summary of the method: as §1
[14] = test system: SK-BR-3; assay: Cytotoxicity against human SKBR3 cells after 48 hrs by SRB assay; assay type: functional; conditions: SK-BR-3, 48 h; for CC50: read-out: LC50 (the source's name); summary of the method: as §1

C/C=C1\NC(=O)[C@H](Cc2ccccc2)NC(=O)[C@@H](C(C)C)NC(=O)[C@@H]([C@H](C)CC)NC(=O)[C@H](NC(=O)[C@H](NC(=O)[C@H](CCCN)NC(=O)[C@H]2CCCN2C(=O)[C@H](NC(=O)[C@@H](NC(=O)[C@H](CCC(=O)O)NC(=O)[C@H](NC(=O)CCCC(C)C)C(C)C)C(C)C)C(C)C)[C@H](C)CC)[C@H](C)OC(=O)[C@H](C(C)C)NC1=O
CC50 [1]: 1740 nM
GI50 [2]: 1070 nM
TGI [2]: 949 nM
CC50 [2]: 838 nM
GI50 [3]: 2550 nM
TGI [3]: 2500 nM
CC50 [3]: 1100 nM
CC50 [4]: 422 nM
TGI [5]: 2630 nM
GI50 ([5]; read-out: GI50): 2480 nM
CC50 [5]: 1370 nM
GI50 [6]: 2060 nM
LC50 (concentration giving 50% net cell kill) [6]: 956 nM
TGI [6]: 1890 nM
LC50 [7]: 7080 nM
TGI [7]: 1450 nM
GI50 ([7]; read-out: GI50): 1630 nM
CC50 [8]: 294 nM
GI50 [9]: 849 nM
GI50 ([9]; read-out: GI50): 1130 nM
CC50 [9]: 639 nM
GI50 [10]: 498 nM
GI50 ([10]; read-out: GI50): 857 nM
CC50 [10]: 483 nM
CC50 [11]: 1960 nM
CC50 [12]: 292 nM
CC50 [13]: 1470 nM
CC50 [14]: 356 nM

C/C=C1\NC(=O)[C@H](Cc2ccccc2)NC(=O)[C@@H](C(C)C)NC(=O)[C@@H]([C@H](C)CC)NC(=O)[C@H](NC(=O)[C@H](NC(=O)[C@H](CCCN)NC(=O)[C@H]2CCCN2C(=O)[C@H](NC(=O)[C@@H](NC(=O)[C@@H](NC(=O)[C@H](NC(=O)CCCCCCCCCCCCCCC)C(C)C)[C@@H](C)O)C(C)C)C(C)C)[C@H](C)CC)[C@H](C)OC(=O)[C@H](C(C)C)NC1=O
GI50 [1]: 203 nM
TGI [1]: 1370 nM
CC50 [1]: 1300 nM
GI50 [2]: 129 nM
TGI [2]: 118 nM
CC50 [2]: 107 nM
CC50 [3]: 151 nM
CC50 [4]: 72.7 nM
GI50 [5]: 126 nM
GI50 ([5]; read-out: GI50): 145 nM
CC50 [5]: 111 nM
GI50 [6]: 326 nM
LC50 (concentration giving 50% net cell kill) [6]: 513 nM
TGI [6]: 479 nM
GI50 [7]: 126 nM
LC50 [7]: 117 nM
GI50 ([7]; read-out: GI50): 1370 nM
GI50 [8]: 264 nM
TGI [8]: 262 nM
CC50 [8]: 258 nM
GI50 [9]: 140 nM
GI50 ([9]; read-out: GI50): 345 nM
CC50 [9]: 79.1 nM
GI50 [10]: 92.6 nM
GI50 ([10]; read-out: GI50): 191 nM
CC50 [10]: 62.2 nM
GI50 [11]: 124 nM
TGI [11]: 314 nM
CC50 [11]: 703 nM
GI50 [12]: 300 nM
TGI [12]: 293 nM
CC50 [12]: 286 nM
GI50 [13]: 123 nM
GI50 ([13]; read-out: GI50): 138 nM
CC50 [13]: 110 nM
GI50 [14]: 39.8 nM
GI50 ([14]; read-out: GI50): 43.9 nM
CC50 [14]: 36 nM

C/C=C1\NC(=O)[C@H](Cc2ccccc2)NC(=O)[C@@H](C(C)C)NC(=O)[C@@H]([C@H](C)CC)NC(=O)[C@H](NC(=O)[C@H](NC(=O)[C@H](CCCN)NC(=O)[C@H]2CCCN2C(=O)[C@H](NC(=O)[C@@H](NC(=O)[C@H](C)NC(=O)[C@H](NC(=O)CCCC(C)C)C(C)C)C(C)C)C(C)C)[C@H](C)CC)[C@H](C)OC(=O)[C@H](C(C)C)NC1=O
GI50 [1]: 1160 nM
TGI [1]: 1420 nM
CC50 [1]: 1810 nM
GI50 [2]: 1380 nM
TGI [2]: 1160 nM
CC50 [2]: 967 nM
GI50 [3]: 1270 nM
TGI [3]: 1120 nM
CC50 [3]: 998 nM
CC50 [4]: 437 nM
TGI [5]: 1250 nM
GI50 ([5]; read-out: GI50): 1420 nM
CC50 [5]: 1100 nM
GI50 [6]: 1280 nM
LC50 (concentration giving 50% net cell kill) [6]: 873 nM
TGI [6]: 1060 nM
GI50 [7]: 585 nM
LC50 [7]: 4930 nM
GI50 ([7]; read-out: GI50): 641 nM
GI50 [8]: 1080 nM
TGI [8]: 1190 nM
CC50 [8]: 306 nM
GI50 [9]: 808 nM
GI50 ([9]; read-out: GI50): 1230 nM
CC50 [9]: 561 nM
CC50 [10]: 503 nM
GI50 [11]: 822 nM
TGI [11]: 1610 nM
CC50 [11]: 1970 nM
GI50 [12]: 2050 nM
TGI [12]: 2070 nM
CC50 [12]: 338 nM
TGI [13]: 1190 nM
GI50 ([13]; read-out: GI50): 1240 nM
CC50 [13]: 1150 nM
CC50 [14]: 371 nM

C/C=C1\NC(=O)[C@H](Cc2ccccc2Cl)NC(=O)[C@@H](C(C)C)NC(=O)[C@@H]([C@H](C)CC)NC(=O)[C@H](NC(=O)[C@H](NC(=O)[C@H](CCCN)NC(=O)[C@H]2CCCN2C(=O)[C@H](NC(=O)[C@@H](NC(=O)[C@@H](NC(=O)[C@H](NC(=O)CCCC(C)C)C(C)C)[C@@H](C)O)C(C)C)C(C)C)[C@H](C)CC)[C@H](C)OC(=O)[C@H](C(C)C)NC1=O
GI50 [1]: 1510 nM
TGI [1]: 1700 nM
CC50 [1]: 1700 nM
GI50 [2]: 92.8 nM
TGI [2]: 359 nM
CC50 [2]: 832 nM
GI50 [3]: 274 nM
TGI [3]: 506 nM
CC50 [3]: 889 nM
GI50 [4]: 89 nM
TGI [4]: 113 nM
CC50 [4]: 144 nM
GI50 [5]: 391 nM
GI50 ([5]; read-out: GI50): 180 nM
CC50 [5]: 670 nM
GI50 [6]: 312 nM
LC50 (concentration giving 50% net cell kill) [6]: 931 nM
TGI [6]: 533 nM
GI50 [7]: 659 nM
LC50 [7]: 1040 nM
GI50 ([7]; read-out: GI50): 418 nM
GI50 [8]: 44.3 nM
TGI [8]: 46.9 nM
CC50 [8]: 85.1 nM
GI50 [9]: 142 nM
GI50 ([9]; read-out: GI50): 97.3 nM
CC50 [9]: 196 nM
GI50 [10]: 118 nM
GI50 ([10]; read-out: GI50): 72.3 nM
CC50 [10]: 204 nM
GI50 [11]: 1850 nM
TGI [11]: 1850 nM
CC50 [11]: 1850 nM
GI50 [12]: 43.4 nM
TGI [12]: 63.5 nM
CC50 [12]: 111 nM
GI50 [13]: 638 nM
GI50 ([13]; read-out: GI50): 386 nM
CC50 [13]: 1050 nM
GI50 [14]: 56.8 nM
GI50 ([14]; read-out: GI50): 54.9 nM
CC50 [14]: 111 nM

C/C=C1\NC(=O)[C@H](Cc2ccccc2)NC(=O)[C@@H](C(C)C)NC(=O)[C@@H]([C@H](C)CC)NC(=O)[C@H](NC(=O)[C@H](NC(=O)[C@H](CCCN)NC(=O)[C@H]2CCCN2C(=O)[C@H](NC(=O)[C@@H](NC(=O)[C@@H](NC(=O)[C@H](NC(=O)CCCC(C)C)C(C)C)[C@@H](C)O)[C@@H](C)O)C(C)C)[C@H](C)CC)[C@H](C)OC(=O)[C@H](C(C)C)NC1=O
GI50 [1]: 5510 nM
TGI [1]: 4560 nM
CC50 [1]: 2320 nM
CC50 [2]: 1400 nM
CC50 [3]: 1380 nM
GI50 [4]: 11000 nM
TGI [4]: 8870 nM
CC50 [4]: 2370 nM
CC50 [5]: 1690 nM
LC50 (concentration giving 50% net cell kill) [6]: 1450 nM
LC50 [7]: 1820 nM
GI50 [8]: 2990 nM
TGI [8]: 2900 nM
CC50 [8]: 2820 nM
TGI [9]: 1750 nM
GI50 ([9]; read-out: GI50): 1910 nM
CC50 [9]: 644 nM
CC50 [10]: 859 nM
CC50 [11]: 1930 nM
GI50 [12]: 2970 nM
TGI [12]: 3350 nM
CC50 [12]: 3770 nM
CC50 [13]: 1860 nM
TGI [14]: 2430 nM
GI50 ([14]; read-out: GI50): 2070 nM
CC50 [14]: 1060 nM

C/C=C1\NC(=O)[C@H](Cc2ccccc2)NC(=O)[C@@H](C(C)C)NC(=O)[C@@H]([C@H](C)CC)NC(=O)[C@H](NC(=O)[C@H](NC(=O)[C@H](CCCN)NC(=O)[C@H]2CCCN2C(=O)[C@H](NC(=O)[C@@H](NC(=O)[C@H](NC(=O)[C@H](NC(=O)CCCC(C)C)C(C)C)[C@@H](C)O)C(C)C)C(C)C)[C@H](C)CC)[C@H](C)OC(=O)[C@H](C(C)C)NC1=O
CC50 [1]: 1770 nM
CC50 [2]: 1490 nM
CC50 [3]: 1920 nM
CC50 [4]: 4710 nM
CC50 [5]: 1460 nM
LC50 (concentration giving 50% net cell kill) [6]: 1800 nM
LC50 [7]: 1810 nM
CC50 [8]: 22300 nM
CC50 [9]: 1050 nM
CC50 [10]: 791 nM
GI50 [11]: 1930 nM
TGI [11]: 1930 nM
CC50 [11]: 1930 nM
TGI [12]: 8960 nM
CC50 [12]: 4750 nM
CC50 [13]: 1620 nM
CC50 [14]: 1140 nM
